# Measurements from different studies.
# Lines come from different studies, so protocols differ.
SMILES,tested on,test,system,conditions,measurement,value
O=C(CN1C(=O)/C(=C/c2ccccc2O)SC1=S)Nc1ccccc1,A549,"cell growth or viability, MTT",,10 µM,inhibition,34.5%
COc1ccccc1-c1n[nH]c2nc(N[C@H]3CC[C@H](NS(=O)(=O)CCCOCCOCCNC(=O)OC(C)(C)C)CC3)ncc12,Leishmania donovani,parasite growth,THP-1,"intracellular, amastigote",EC50,5240 nM
O=C(Cc1c[nH]c2ccccc12)Nc1ccc(F)c(F)c1,,ABTS scavenging,,,IC50,1080 nM
CC1(C)S[C@@H]2[C@H](NC(=O)[C@H](N)c3ccccc3)C(=O)N2[C@H]1C(=O)O,Moraxella catarrhalis,"microbial growth, broth dilution",ATCC25238,,MIC,< 0.25 µg/mL
COc1ccc(-c2ccc(-c3ccc(C(=N)N)nc3)s2)cc1Cl,U-251,"cell growth or viability, SRB",,,GI50,1820 nM
CO/N=C1\CN(c2nc3c(cc2F)c(=O)c(C(=O)O)cn3C2CC2)CC1CN (stereo not drawn),Moraxella catarrhalis,microbial growth,,,MIC,2 µg/mL
Cc1ccc(Cl)cc1NC(=O)Cc1c[nH]c2ccccc12,,ABTS scavenging,,,IC50,1280 nM
O=C(CN1C(=O)/C(=C/c2cccs2)SC1=S)Nc1ccccc1,A549,"cell growth or viability, MTT",,10 µM,inhibition,23.5%
Clc1ccccc1C(c1ccccc1)(c1ccccc1)n1ccnc1,Mucor,"microbial growth, disc diffusion",,20000 µg/mL,inhibition zone,22 mm
CC(C)C[C@H](NC(=O)[C@H](Cc1ccccc1)NC(=O)c1cnccn1)B(O)O,NCI-H1048,"cell growth or viability, ATP luminescence",,,IC50,17 nM
O=C(Nc1ccccc1-c1ccc(F)c(F)c1)c1nccnc1C(F)(F)F,Colletotrichum gloeosporioides,microbial growth,,,EC50,> 100 µg/mL
COc1ccc(OC)c(NC(=O)Cc2c[nH]c3ccccc23)c1,,ABTS scavenging,,,IC50,1430 nM
COc1ccc(-c2ccc(-c3ccc(C(=N)N)nc3)s2)cc1,OVCAR-4,"cell growth or viability, SRB",,,GI50,1790 nM
O=C(Cc1c[nH]c2ccccc12)Nc1cccc(Br)c1,,ABTS scavenging,,,IC50,1140 nM
COc1cc(Nc2nccc(-c3cnn4nc(OC)ccc34)n2)cc(C(F)(F)F)c1,NCI-H2286,"cell growth or viability, ATP luminescence",,,IC50,160 nM
